# Measurements of several laboratories.
# Protocols differ between the studies behind these lines.
Compound,system,conditions,quantity,value
COc1ccnc(CNC(=O)c2cn(Cc3ccc(Cn4ccccc4=O)cc3)nc2C(F)(F)F)c1F,"male beagle dog, plasma","intravenous, 1 mg/kg",Vd,< 1 L
CN1CCC(c2ccccc2CC(C)(C)Nc2nc(N3CCOCC3)nc(-n3c(C(F)F)nc4ccccc43)n2)CC1,"dog, plasma","intravenous, 2 mg/kg, single dose",Vd,9.7 L/kg
O=C(NCCN1CCCC1)c1cc(-c2ccc(CN3CCOCC3)cc2)nc2ccc(F)cc12,"male beagle dog, blood","intravenous, 1 mg/kg",Vd,30 L/kg
Oc1c(-n2ccnn2)cnn1-c1cc(N2CCOCC2)ncn1,"female dog, plasma","intravenous, 3 mg/kg",Vd,0.78 L/kg
C=CC(=O)Nc1cc(Nc2nccc(Nc3cc(Cl)c(F)cc3C(C)(C)O)n2)c(OC)cc1N1CC[C@@H](N(C)C)C1,"beagle dog, plasma","intravenous, 1 mg/kg",Vd,29.5 L/kg
CCn1c(=O)c(-c2cc(NC(=O)Nc3ccccc3)c(F)cc2Br)cc2cnc(NC)cc21,"beagle dog, plasma","oral, 5 mg/kg, single dose",Vd/F,12.7 L/kg
COCc1nn(Cc2ccc(Cn3ccccc3=O)cc2)cc1C(=O)NCc1nccc(OC)c1F,"male beagle dog, plasma","intravenous, 1 mg/kg",Vd,< 1 L
Cc1nnc2sc(C(=O)NCc3ccc(-c4cccnc4F)cc3)c(N)c2c1C,"dog, plasma",intravenous,Vd,0.7 L/kg
CC[C@@H]1CN(C(=O)NCC(F)(F)F)C[C@@H]1c1cnc2cnc3[nH]ccc3n12,"beagle dog, plasma","oral, 1 mg/kg, single dose",Vd/F,29.1 L/kg
